Assay results as given in ChEMBL document CHEMBL3124807 (Eur J Med Chem, 2014).

Legend:
Rattus norvegicus [1] = test: Ulcerogenic effect in fasted Wistar albino rat at 25 mg/kg, po measured 2 hrs post last dose; format: toxicity, organism-based; set-up: dose 25 mg/kg, route oral; conditions: in vivo
Method in brief: (§1)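 Adult male Wistar albino rats (120–150 g), five per group, fasted 18 h before dosing. Oral doses were given for three successive days (test compounds 50 mg/kg, ibuprofen 25 mg/kg; control 10% aqueous DMSO), with feeding 2 h after dosing. Stomachs were removed 2 h after the last dose, opened along the greater curvature, rinsed with 0.9% NaCl and examined under a 10× lens. Ulcer index followed Robert's method (incidence/10, mean ulcer number, severity score).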

[2] = molecular target: T1, Prostaglandin G/H synthase 1 (Ovis aries, UniProt P05979); test: Inhibition of ovine COX1 using arachidonic acid as substrate incubated for 10 mins prior to substrate addition measured after 2 mins by enzyme immunoassay
T1 sequence (P05979 whole entry): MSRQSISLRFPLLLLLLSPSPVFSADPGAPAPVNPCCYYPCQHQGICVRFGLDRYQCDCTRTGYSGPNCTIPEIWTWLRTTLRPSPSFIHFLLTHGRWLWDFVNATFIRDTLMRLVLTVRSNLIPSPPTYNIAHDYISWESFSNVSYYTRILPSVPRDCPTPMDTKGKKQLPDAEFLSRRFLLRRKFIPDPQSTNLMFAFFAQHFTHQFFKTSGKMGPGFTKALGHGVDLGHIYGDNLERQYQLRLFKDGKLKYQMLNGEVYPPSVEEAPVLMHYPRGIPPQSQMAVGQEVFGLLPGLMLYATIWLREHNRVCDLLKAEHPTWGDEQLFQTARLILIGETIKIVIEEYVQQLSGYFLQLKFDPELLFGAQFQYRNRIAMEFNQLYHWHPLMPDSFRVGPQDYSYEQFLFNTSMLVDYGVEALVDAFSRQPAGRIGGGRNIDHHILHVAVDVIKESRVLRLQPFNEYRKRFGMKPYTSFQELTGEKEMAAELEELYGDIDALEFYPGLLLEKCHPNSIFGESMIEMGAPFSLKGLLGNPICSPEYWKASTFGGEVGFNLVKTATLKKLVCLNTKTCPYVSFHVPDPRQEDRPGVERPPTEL
Method in brief: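 Ovine COX-1 in 0.1 M Tris-HCl pH 8.0 with 5 mM EDTA, 2 mM phenol and heme. Test concentrations were 0, 0.01, 0.1, 1, 10 and 50 (final volume 1 ml). Preincubated 10 min at 37 °C, then arachidonic acid (100) was added and the reaction was stopped with 1 M HCl after 2 min. PGF2α (from SnCl2 reduction of PGH2) was quantified by competitive EIA at 410 nm. IC50 was taken from the concentration–inhibition curve, duplicates.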

[3] = Selectivity index, ratio of IC50 for ovine COX1 to IC50 for human recombinant COX2
Method in brief: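 IC50 (COX-1)/IC50 (COX-2). Both IC50 values come from the EIA described above, run with ovine COX-1 or human recombinant COX-2 under the same buffer, preincubation, arachidonic acid and duplicate conditions.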

[4] = molecular target: T2, Prostaglandin G/H synthase 2 (Homo sapiens, UniProt P35354); test: Inhibition of human recombinant COX2 using arachidonic acid as substrate incubated for 10 mins prior to substrate addition measured after 2 mins by enzyme immunoassay
T2 sequence (P35354 whole entry): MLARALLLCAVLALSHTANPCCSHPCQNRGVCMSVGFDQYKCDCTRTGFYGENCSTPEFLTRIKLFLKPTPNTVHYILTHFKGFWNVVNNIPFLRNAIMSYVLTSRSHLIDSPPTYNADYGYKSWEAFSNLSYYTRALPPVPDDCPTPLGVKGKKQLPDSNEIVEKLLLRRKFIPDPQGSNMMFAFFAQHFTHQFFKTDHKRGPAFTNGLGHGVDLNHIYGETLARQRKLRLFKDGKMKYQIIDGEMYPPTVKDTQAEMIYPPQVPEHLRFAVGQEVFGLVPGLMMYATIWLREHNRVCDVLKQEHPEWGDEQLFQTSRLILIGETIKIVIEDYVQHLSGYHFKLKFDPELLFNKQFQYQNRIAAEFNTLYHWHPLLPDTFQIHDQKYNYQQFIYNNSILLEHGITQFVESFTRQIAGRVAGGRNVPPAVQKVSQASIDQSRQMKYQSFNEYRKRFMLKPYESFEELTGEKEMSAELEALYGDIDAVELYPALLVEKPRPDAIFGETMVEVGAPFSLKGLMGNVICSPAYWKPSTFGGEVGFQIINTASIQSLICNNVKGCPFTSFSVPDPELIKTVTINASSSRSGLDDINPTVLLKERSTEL

Rattus norvegicus [5] = test: Antiinflammatory activity in Wistar albino rat assessed as inhibition of formalin-induced paw edema at 50 mg/kg, po administered 1 hr prior to formalin challenge measured after 30 mins relative to control; format: functional
Method in brief: (§2)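 Adult male Wistar albino rats (120–150 g), five per group. Dosed orally at 50 mg/kg in 10% aqueous DMSO (v/v) 1 h before 0.1 ml of 2.5% formalin was injected subcutaneously into the right hind paw; vehicle-only control group. Paw thickness was measured by Vernier caliper at 0 h and at 30 min, 1, 2 and 3 h. Edema inhibition % = (Vc − Vt)/Vc × 100; means of five ± S.E.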

Rattus norvegicus [6] = test: Antiinflammatory activity in Wistar albino rat assessed as inhibition of formalin-induced paw edema at 50 mg/kg, po administered 1 hr prior to formalin challenge measured after 3 hrs relative to control; format: functional; method in brief: as §2
Rattus norvegicus [7] = test: Ulcerogenic effect in fasted Wistar albino rat at 50 mg/kg, po measured 2 hrs post last dose; format: toxicity, organism-based; set-up: dose 50 mg/kg, route oral; conditions: in vivo; method in brief: as §1
Rattus norvegicus [8] = test: Antiinflammatory activity in Wistar albino rat assessed as inhibition of formalin-induced paw edema at 50 mg/kg, po administered 1 hr prior to formalin challenge measured after 1 hr relative to control; format: functional; method in brief: as §2
Rattus norvegicus [9] = test: Antiinflammatory activity in Wistar albino rat assessed as inhibition of formalin-induced paw edema at 50 mg/kg, po administered 1 hr prior to formalin challenge measured after 2 hrs relative to control; format: functional; method in brief: as §2
Rattus norvegicus [10] = test: Ulcerogenic effect in fasted Wistar albino rat assessed as reduction in ulcerogenic potential at 50 mg/kg, po measured 2 hrs post last dose relative to celecoxib; format: toxicity, organism-based; set-up: dose 50 mg/kg, route oral; scale not given: the % may be the effect or the level left; conditions: in vivo

| IC50 [2] | Ratio IC50 [3] | IC50 [4] | Structure (SMILES) | UI (Rattus norvegicus [1]) | inhibition in vivo at 50 mg/kg (Rattus norvegicus [5]) | inhibition in vivo at 50 mg/kg (Rattus norvegicus [6]) | UI (Rattus norvegicus [7]) | inhibition in vivo at 50 mg/kg (Rattus norvegicus [8]) | inhibition in vivo at 50 mg/kg (Rattus norvegicus [9]) | Activity (Rattus norvegicus [10]) |
| --- | --- | --- | --- | --- | --- | --- | --- | --- | --- | --- |
| – | – | – | CC(C)Cc1ccc(C(C)C(=O)O)cc1 (centres undefined) [IBUPROFEN] | 22.32 | – | – | – | – | – | – |
| > 50 µM | > 7.14 | 7 µM | COc1c(-c2cc(C(F)(F)F)nn2-c2ccc(S(N)(=O)=O)cc2)c(O)cc2occc12 | – | – | – | – | – | – | – |
| > 50 µM | > 96.2 | 0.52 µM | COc1c(-c2cc(C(F)(F)F)nn2-c2ccc(S(N)(=O)=O)cc2)c(O)c(OC)c2occc12 | – | 72.2% | 91.8% | 11.56 | 79% | 87.9% | – |
| > 50 µM | > 1.43 | 35 µM | COc1cc2occc2c(OC)c1-c1cc(-c2ccccc2)n(-c2ccc(S(N)(=O)=O)cc2)n1 | – | – | – | – | – | – | – |
| > 50 µM | > 109 | 0.46 µM | COc1cc2occc2c(OC)c1-c1cc(-c2ccc(F)cc2)n(-c2ccc(S(N)(=O)=O)cc2)n1 | – | 79.6% | 83.6% | 11.75 | 82.5% | 82.8% | – |
| – | – | – | Cc1ccc(-c2cc(C(F)(F)F)nn2-c2ccc(S(N)(=O)=O)cc2)cc1 [CELECOXIB] | – | 94.4% | 100% | 16.12 | 100% | 100% | – |
| > 50 µM | > 6.67 | 7.5 µM | COc1c(-c2cc(C)nn2-c2ccc(S(N)(=O)=O)cc2)c(O)cc2occc12 | – | – | – | – | – | – | – |
| > 50 µM | > 147 | 0.34 µM | COc1cc2occc2c(OC)c1-c1cc(-c2ccc(C(F)(F)F)cc2)n(-c2ccc(S(N)(=O)=O)cc2)n1 | – | 66.7% | 91.8% | 10.5 | 77.2% | 94.8% | – |
| > 50 µM | > 125 | 0.4 µM | COc1c(-c2cc(-c3cccnc3)nn2-c2ccc(S(N)(=O)=O)cc2)c(O)cc2occc12 | – | 90.1% | 100% | 13.82 | 96.2% | 100% | – |
| > 50 µM | > 1.93 | 26 µM | COc1cc2occc2c(OC)c1-c1cc(-c2ccc(Cl)cc2)n(-c2ccc(S(N)(=O)=O)cc2)n1 | – | – | – | – | – | – | – |
| > 50 µM | > 139 | 0.36 µM | COc1c(-c2cc(-c3cccnc3)nn2-c2ccc(S(N)(=O)=O)cc2)c(O)c(OC)c2occc12 | – | 90.7% | 100% | 10.5 | 96.5% | 100% | 40% |
